Test results published in PubChem BioAssay AID822 (SRMLSC, 2007).
The source made the active and inactive calls.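 How the source made its calls: active means half-maximal effective dose for blocking growth of human endothelial cells at most 100 µM; inactive means the rest.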

experiment: growth suppression of umbilical vein endothelial cells – cell-based, HUVEC, ATP luminescence, dose response (AID 822); conditions: HUVEC proliferation, viability ATP luminescence; at 20 µM (top of the series);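 further: cells exposed to compound for 72 h before the ATP read; 100% = median luminescence of untreated cell-only control wells on each plate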
How it was run: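 Test system: HUVEC; Input: 1250 HUVEC cells seeded per well; Doses: 0.039–20 µM, 0.2% DMSO; Evaluation: % viability versus median cell-only wells, EC50 from 4-parameter fit; Medium: EBM plus 2% FBS; Incubation: compound treatment 72 h, 37 °C; Signal: luminescent ATP measurement with CellTiter-Glo reagent; Plate: collagen-coated multiwell plates.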

| SMILES | viability |
| --- | --- |
| Cc1cc(Cl)ccc1OCCCC(N)=O | 94% (inactive) |
| COc1ccc(-c2nnc(SCCc3ccccc3)n2N)cc1 | 108% (inactive) |
| Nc1nc2ccccc2n1/N=C/c1ccc(-c2ccccc2)o1 | 90.9% (inactive) |
| Cc1cc(C)n(-c2nc(Nc3ccccc3C)nc(-n3nc(C)cc3C)n2)n1 | 118% (inactive) |
| O=C(Nc1cccnc1)c1ccc(Br)s1 | 90% (inactive) |
| Cc1cc(NC(=O)c2cccc(S(=O)(=O)N3CC(c4ccccc4)CC3=O)c2)no1 (centres undefined) | 91.3% (inactive) |
| CCOC(=O)N1CCN(C(=O)c2nn(-c3ccc(C)cc3)c(=O)c3c2c2ccccc2n3C)CC1 | 89.2% (inactive) |
| Cn1c(=O)c2cc(NCc3ccccc3)nnc2n(C)c1=O | 92.6% (inactive) |
| O=C1CSC(c2ccccn2)N1Cc1cn2ccccc2n1 (centres undefined) | 120% (inactive) |
| Cc1ccc(NC(=O)C(C)N2C(=O)c3ccccc3C2=O)cc1 (centres undefined) | 90.9% (inactive) |
| CCOc1cc(N2CCOCC2)c(OCC)cc1NC(=O)COc1ncnc2ccc(Br)cc12 | 91.2% (inactive) |
| CC(C)(C)c1ccc(-c2nnc(SCC(=O)O)n2N)cc1 | 106% (inactive) |
| Cc1ccc(-n2c(SCC(=O)Nc3nccs3)nc3c(c2=O)SCC3)cc1 | 100% (inactive) |
| O=C(Oc1ccccc1-c1nnco1)c1ccc(Cl)cc1 | 105% (inactive) |
| Cn1c(=O)cc(SCC(=O)NCC2COc3ccccc3O2)c2ccccc21 (centres undefined) | 98.4% (inactive) |
| CCOc1ccc(OCc2ccc(C(=O)NCC3CCCO3)o2)cc1 (centres undefined) | 116% (inactive) |
| COc1ccc(OC)c(S(=O)(=O)N(C)CC(=O)N2CCN(c3ccc(F)cc3)CC2)c1 | 100% (inactive) |
| CCOC(=O)c1c(NC(=O)C2COc3ccccc3O2)sc(C(C)=O)c1C (centres undefined) | 112% (inactive) |
| Cn1c(SCC(=O)Nc2ccc(N3CCOCC3)cc2)nnc1-c1ccccc1 | 103% (inactive) |
| COc1cccc2c(C)nc(Nc3nc(CSc4nnc(C)s4)cc(=O)[nH]3)nc12 | 101% (inactive) |
| COc1ccc(CCn2c(=S)[nH]c3cc(C(=O)NCc4ccco4)ccc3c2=O)cc1OC | 102% (inactive) |
| O=C(/C=C/NNC(=O)c1ccccc1)c1ccccc1 | 109% (inactive) |
| CC1CCCN(c2oc(-c3cccc4ccccc34)nc2C#N)C1 (centres undefined) | 92.1% (inactive) |

| SMILES | viability |
| --- | --- |
| CC1(C)CSC(=S)N1S(=O)(=O)c1ccccc1 | 99.8% (inactive) |
| Oc1ccc2oc3c(c2c1/C=N/n1cnnc1)CCCC3 | 88.2% (inactive) |
| CCC(C)(C)n1nnnc1C(c1cc2cc(C)cc(C)c2[nH]c1=O)N1CCN(Cc2ccc3c(c2)OCO3)CC1 (centres undefined) | 80.5% (inactive) |
| CC1(C)Cc2ccccc2C(NNC(=O)c2ccccn2)=N1 | 93.7% (inactive) |
| COc1ccccc1NC(=O)C1C2C=CC(O2)C1C(=O)O (centres undefined) | 94.6% (inactive) |
| CC1=C(C)CS(=O)N(S(=O)(=O)c2ccc(Cl)cc2)C1 (centres undefined) | 101% (inactive) |
| COc1ccc(-c2noc(-c3ccc(Br)o3)n2)cc1OC | 99.7% (inactive) |
| CN1C(=O)C(O)(CC(=O)c2cccc(-n3cccc3)c2)c2ccccc21 (centres undefined) | 84.7% (inactive) |
| Cc1nn(C)c(C)c1NC(=O)CSc1nc(C2CC2)nc2c1cnn2-c1ccccc1 | 101% (inactive) |
| CCOC(=O)c1ccc(NC(=O)c2c(C)[nH]c(C(=O)OCC)c2C)cc1 | 96.7% (inactive) |
| CC1CC(C)CN(S(=O)(=O)c2ccc(C(=O)NCCCn3ccnc3)cc2)C1 (centres undefined) | 88.4% (inactive) |
| c1ccc(CSc2nnc(-c3c[nH]c4ccccc34)o2)cc1 | 85.9% (inactive) |
| Cn1c(NC(=O)c2cccc(Cn3cc(Cl)cn3)c2)nc2ccccc21 | 83.1% (inactive) |
| CCCS(=O)(=O)N1CCC(C(=O)N2CCC3(CC2)OCCO3)CC1 | 99.1% (inactive) |
| O=C(Nc1cccnc1)c1ccc(Oc2ccccc2)cc1 | 108% (inactive) |
| O=C(Nc1ccc(-c2nc3c(ccc4ccccc43)o2)cc1)c1ccco1 | 90% (inactive) |
| CCOC(=O)CNC(=O)C(=O)c1c(O)[nH]c2ccccc12 | 96.7% (inactive) |
| c1ccc2c(c1)oc1c(NCCCN3CCOCC3)ncnc12 | 96.1% (inactive) |
| Brc1cccc(-c2nnc3sc(CNC4CCCC4)cn23)c1 | 84% (inactive) |
| CCCN(CCO)Cc1cccc(Br)c1 | 92.7% (inactive) |
| Clc1ccc(Cn2cc(/C=N/n3cnnc3)c3ccccc32)c(Cl)c1 | 87.3% (inactive) |
| Cc1cc(C(=O)OC(C)C(=O)Nc2cccc(S(=O)(=O)N3CCOCC3)c2)c(C)o1 (centres undefined) | 101% (inactive) |
| Cc1ccc(NC(=O)c2c(O)c3ccccc3n(C)c2=O)nc1 | 101% (inactive) |

| SMILES | viability |
| --- | --- |
| CCn1c(Cc2ccc(OC)cc2)nnc1SCC(=O)Nc1cccc(C(=O)OC)c1 | 81.8% (inactive) |
| CCCC1(CCC)NC(=O)N(CC(=O)Nc2ccccc2OC)C1=O | 113% (inactive) |
| Cc1nc2ccccc2n1CCc1nc2c3ccccc3nc(SCC(=O)NCc3ccco3)n2n1 | 86.4% (inactive) |
| CC1=C(C)CS(=O)N(S(=O)(=O)c2ccccc2)C1 (centres undefined) | 80.3% (inactive) |
| COc1ccccc1N1CCN(C(=O)c2ccc(Br)s2)CC1 | 97.5% (inactive) |
| Cc1ccc(-n2nnnc2SCC(=O)Nc2ccc3c(c2)COC3=O)cc1C | 91.3% (inactive) |
| O=C1CC(Sc2nnc(-c3ccccc3O)o2)C(=O)N1c1ccccc1 (centres undefined) | 93% (inactive) |
| Cc1ccc(-c2nnc(N3CCN(C(=O)CSc4ncn[nH]4)CC3)c3ccccc23)cc1 | 85.9% (inactive) |
| COc1ccc2[nH]cc(C(=O)CN3CCN(C(=O)c4ccco4)CC3)c2c1 | 101% (inactive) |
| CC(C(=O)N1CCOCC1)N1C(=O)c2ccccc2C1=O (centres undefined) | 105% (inactive) |
| O=S1(=O)c2ccccc2N=NN1Cc1cc(Cl)cc(Cl)c1 | 84.9% (inactive) |
| Cc1nc2cc(N3CCCCC3)c(NC(=O)c3cccnc3)cc2c(=O)n1Cc1ccccc1 | 89.3% (inactive) |
| O=C(Nc1nc(NC(=O)c2ccco2)n(-c2ccccc2)n1)c1ccccc1 | 84.5% (inactive) |
| Cc1ccc(Cn2c(=S)[nH]c3ccc(N4CCOCC4)cc3c2=O)o1 | 90.9% (inactive) |
| CC1=CC(C)(C)Nc2ccc(OC(=O)CN3C(=O)C4CCCCC4C3=O)cc21 (centres undefined) | 91% (inactive) |
| CSc1nnc2n(-c3ccc(C)cc3)c(=O)c3c4c(sc3n12)COC(C(C)C)C4 (centres undefined) | 81.8% (inactive) |
| CNC(=O)Cn1c(=O)n(C)c2ccccc21 | 91.8% (inactive) |
| CC(C)OC(=O)NCCOC(=O)Nc1cccc(Cl)c1 | 89.1% (inactive) |
| CCn1nc(C(=O)NC2=NCCS2)c2ccccc2c1=O | 101% (inactive) |
| COc1ccc(OC)c(C(=O)CSc2nnc(-c3ccc(OC)c(OC)c3)o2)c1 | 86.2% (inactive) |
| CSc1nncc(=O)[nH]1 | 96.7% (inactive) |
| O=C(CC1SCCNC1=O)Nc1cc(Cl)cc(Cl)c1 (centres undefined) | 96.6% (inactive) |
| Cc1ccc(-n2c(Cc3cccs3)nnc2SCC(=O)Nc2ccc(F)c(F)c2)cc1 | 82.4% (inactive) |
